{"source": "ChEMBL document CHEMBL1125155", "about": "“Preparation and anticonvulsant activity of a series of functionalized alpha-aromatic and alpha-heteroaromatic amino acids” (J Med Chem, 1990)", "key": {"Mus musculus [1]": {"tested_on": "Mus musculus", "test": "Concentration required to inhibit seizures was determined in MES test after (ip) administration in mice; Range is >25 to <100", "type": "functional", "how_it_was_run": "(§1)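 Male CF-1 mice; compounds dissolved in 30% polyethylene glycol 400, given ip. Screening at 30, 100, 300 mg/kg, four mice per dose, tested at 0.5, 1 and 4 h for protection against maximal electroshock seizures.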"}, "Mus musculus [2]": {"tested_on": "Mus musculus", "test": "Concentration required to inhibit seizures was determined in MES test after (ip) administration in mice", "type": "functional", "how_it_was_run": "as §1"}, "[3]": {"test": "Neurological toxicity was determined using horizontal screen test in mice after intraperitoneal administration", "type": "organism-based", "conditions": "mouse, in vivo, ip", "how_it_was_run": "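Male CF-1 mice, ip dosing in 30% PEG 400. Previously trained mice placed on a 13 × 13 cm no. 4 mesh wire screen on a vertical rod. Rod rotated 180°; failure to return to top within 1 min counted as impairment.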"}, "[4]": {"test": "Protective index (TD50/ED50) was determined", "type": "functional", "how_it_was_run": "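Ratio of horizontal-screen TD50 to MES ED50, both ip in male CF-1 mice given in 30% PEG 400. Both values taken at time of peak anticonvulsant activity, each from a dose-response curve (10–12 or 12 mice per dose).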"}, "Mus musculus [5]": {"tested_on": "Mus musculus", "test": "Concentration required to inhibit seizures was determined in MES test after (ip) administration in mice; Range is >100 to <300", "type": "functional"}, "[6]": {"test": "Neurological toxicity was determined using horizontal screen test in mice after intraperitoneal administration; Range is >100 to <300", "type": "organism-based", "conditions": "mouse, in vivo, ip"}}}
{"smiles": "CC(=O)NC(C(=O)NCc1c(F)cccc1F)c1ccco1", "note": "(configuration not stated)", "values": [{"measurement": "ED50", "setting": "Mus musculus [1]", "value": "> 25", "unit": "mg/kg"}]}
{"smiles": "CC(=O)N[C@H](C(=O)NCc1ccccc1)c1ccccc1", "values": [{"measurement": "ED50", "setting": "Mus musculus [2]", "value": "> 300", "unit": "mg/kg"}, {"measurement": "TD50", "setting": "[3]", "value": "> 100", "unit": "mg/kg"}]}
{"smiles": "CC(=O)NC(C(=O)NCc1ccccc1)c1ccc(O)cc1", "note": "(configuration not stated)", "values": [{"measurement": "ED50", "setting": "Mus musculus [2]", "value": "> 300", "unit": "mg/kg"}]}
{"smiles": "CC(=O)NC(C(=O)NCc1ccccc1)c1ccco1", "note": "(configuration not stated)", "values": [{"measurement": "ED50", "setting": "Mus musculus [2]", "value": 10.3, "unit": "mg/kg"}, {"measurement": "TD50", "setting": "[3]", "value": "~40", "unit": "mg/kg"}]}
{"smiles": "CC(=O)N[C@H](C(=O)NCc1ccccc1)c1ccco1", "values": [{"measurement": "ED50", "setting": "Mus musculus [2]", "value": "> 25", "unit": "mg/kg"}, {"measurement": "TD50", "setting": "[3]", "value": "> 200", "unit": "mg/kg"}]}
{"smiles": "CC(=O)NC(C(=O)NCc1cccc(F)c1)c1ccco1", "note": "(configuration not stated)", "values": [{"measurement": "TD50", "setting": "[3]", "value": 136, "unit": "mg/kg"}]}
{"smiles": "CC(=O)NC(C(=O)NCc1ccccc1)c1cccs1", "note": "(configuration not stated)", "values": [{"measurement": "TD50", "setting": "[3]", "value": "> 30", "unit": "mg/kg"}]}
{"smiles": "CC(=O)N[C@@H](C)C(=O)NCc1ccccc1", "values": [{"measurement": "ED50", "setting": "Mus musculus [2]", "value": 548, "unit": "mg/kg"}, {"measurement": "TD50", "setting": "[3]", "value": 841, "unit": "mg/kg"}]}
{"smiles": "CC(=O)NC(C(=O)NCc1ccccc1)c1ccc(C)o1", "note": "(configuration not stated)", "values": [{"measurement": "TD50", "setting": "[3]", "value": 75.4, "unit": "mg/kg"}]}
{"smiles": "CC(=O)NC(C(=O)NCc1ccccc1)c1c[nH]c2ccccc12", "note": "(configuration not stated)", "values": [{"measurement": "ED50", "setting": "Mus musculus [2]", "value": "> 300", "unit": "mg/kg"}, {"measurement": "TD50", "setting": "[3]", "value": "< 300", "unit": "mg/kg"}]}
{"smiles": "COc1ccc(C(NC(C)=O)C(=O)NCc2ccccc2)cc1", "note": "(configuration not stated)", "values": [{"measurement": "ED50", "setting": "Mus musculus [2]", "value": "> 300", "unit": "mg/kg"}]}
{"smiles": "CC(=O)NC(C(=O)NCc1ccccc1)c1ccc[nH]1", "note": "(configuration not stated)", "values": [{"measurement": "TD50", "setting": "[3]", "value": "> 30", "unit": "mg/kg"}]}
{"smiles": "CC(=O)NC(C(=O)NCc1ccccc1)c1ccccc1", "note": "(configuration not stated)", "values": [{"measurement": "ED50", "setting": "Mus musculus [2]", "value": 32.1, "unit": "mg/kg"}, {"measurement": "TD50", "setting": "[3]", "value": "> 40", "unit": "mg/kg"}]}
{"smiles": "CC(=O)NC(C(=O)NCc1ccc(F)cc1)c1ccco1", "note": "(configuration not stated)", "values": [{"measurement": "TD50", "setting": "[3]", "value": 144, "unit": "mg/kg"}]}
{"smiles": "CC(=O)N[C@@H](C(=O)NCc1ccccc1)c1ccco1", "values": [{"measurement": "ED50", "setting": "Mus musculus [2]", "value": 3.3, "unit": "mg/kg"}, {"measurement": "Ratio", "setting": "[4]", "value": 7.2}, {"measurement": "TD50", "setting": "[3]", "value": 23.8, "unit": "mg/kg"}]}
{"smiles": "CC(=O)NC(C(=O)NCc1ccccc1)c1cc2ccccc2s1", "note": "(configuration not stated)", "values": [{"measurement": "ED50", "setting": "Mus musculus [5]", "value": "> 100", "unit": "mg/kg"}, {"measurement": "TD50", "setting": "[6]", "value": "> 100", "unit": "mg/kg"}]}
{"smiles": "CC(=O)NC(C(=O)NCc1ccccc1)c1ccsc1", "note": "(configuration not stated)", "values": [{"measurement": "TD50", "setting": "[3]", "value": "> 100", "unit": "mg/kg"}]}
{"smiles": "CC(=O)N[C@H](C)C(=O)NCc1ccccc1", "values": [{"measurement": "ED50", "setting": "Mus musculus [2]", "value": 54.8, "unit": "mg/kg"}, {"measurement": "TD50", "setting": "[3]", "value": 214, "unit": "mg/kg"}]}
{"smiles": "CCC1(c2ccccc2)C(=O)NC(=O)NC1=O", "note": "[PHENOBARBITAL]", "values": [{"measurement": "ED50", "setting": "Mus musculus [2]", "value": 21.8, "unit": "mg/kg"}]}
{"smiles": "CC(=O)NC(C(=O)NCc1ccccc1)c1ccc2ccccc2c1", "note": "(configuration not stated)", "values": [{"measurement": "ED50", "setting": "Mus musculus [2]", "value": "> 300", "unit": "mg/kg"}, {"measurement": "TD50", "setting": "[3]", "value": "> 300", "unit": "mg/kg"}]}
{"smiles": "CC(=O)NC(C(=O)NCc1ccccc1)c1cc(C)ccc1O", "note": "(configuration not stated)", "values": [{"measurement": "ED50", "setting": "Mus musculus [2]", "value": "> 300", "unit": "mg/kg"}]}
{"smiles": "CC(=O)N[C@@H](C(=O)NCc1ccccc1)c1ccccc1", "values": [{"measurement": "ED50", "setting": "Mus musculus [2]", "value": 26.4, "unit": "mg/kg"}, {"measurement": "TD50", "setting": "[3]", "value": "> 80", "unit": "mg/kg"}]}
{"smiles": "CC(=O)NC(C(=O)NCc1ccccc1)c1cccn1C", "note": "(configuration not stated)", "values": [{"measurement": "ED50", "setting": "Mus musculus [2]", "value": "~300", "unit": "mg/kg"}]}
{"smiles": "CC(=O)NC(C(=O)NCc1ccccc1)c1cc2ccccc2o1", "note": "(configuration not stated)", "values": [{"measurement": "ED50", "setting": "Mus musculus [5]", "value": "> 100", "unit": "mg/kg"}, {"measurement": "TD50", "setting": "[6]", "value": "> 100", "unit": "mg/kg"}]}
